Source: PubChem BioAssay
CHOP inh: CHOP inhibition in unfolded protein response. AID 2732. CHO-K1 CHOP-promoter luciferase, tunicamycin-induced, 15-18 h. 220,000 compounds, 3.8% hits. inhibition, % at 10 µM;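 active = compounds that reduced the stress-induced luciferase reporter signal by more than about 70% of percent inhibition, limit read from the data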;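 note: 0% = tunicamycin plus vehicle and 100% = wells without tunicamycin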
CTSL1 counter: counter-screen for PFM18AAP inhibitors: inhibitors of F. hepatica cathepsin L1; recombinant F. hepatica cathepsin L1, Z-Leu-Arg-MCA fluorescence; inhibition, % at 5.96 µM; 300,000 compounds, 0.49% hits; AID 1906;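 active = inhibition above the mean of all tested compounds plus 3 SD, set per screening campaign, cut at about 17% in these data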;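 note: 0% = plate median of test compound wells and 100% = 1 µM Z-Phe-Ala-diazomethylketone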
UCH37 inh: human UCH37 deubiquitinating enzyme inhibition; purified proteasome/UCH37, Ub-AMC cleavage fluorescence; 330,000 compounds, 0.33% hits; Q9Y5K5; inhibition, % (no concentration beside the values);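 active = mean inhibition over replicate wells above about 20%, limit read from the data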;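 note: 0% = compound-free wells with enzyme and 100% = wells lacking proteasome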
Target sequence (Q9Y5K5 whole entry, looked up): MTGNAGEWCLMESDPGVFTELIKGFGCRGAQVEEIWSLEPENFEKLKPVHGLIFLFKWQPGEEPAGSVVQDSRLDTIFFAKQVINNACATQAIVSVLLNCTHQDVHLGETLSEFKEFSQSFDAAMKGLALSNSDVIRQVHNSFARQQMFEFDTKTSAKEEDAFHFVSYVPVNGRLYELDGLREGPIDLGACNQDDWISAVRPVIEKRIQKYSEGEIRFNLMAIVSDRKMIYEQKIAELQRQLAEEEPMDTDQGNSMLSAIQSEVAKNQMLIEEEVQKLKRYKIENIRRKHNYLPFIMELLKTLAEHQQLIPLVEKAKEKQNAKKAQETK
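System: Proteasome-associated human UCH37 deubiquitinase; Input: 0.15 nM proteasome in added enzyme buffer; Also added: Ub-AMC substrate from 1 µM stock; Incubation: 30 min compound-proteasome preincubation then 25 min substrate reaction, room temperature; Detection: fluorescence, ex 355 nm, em 460 nm; Read-out: % inhibition of Ub-AMC cleavage fluorescence; Benchmarks: no-proteasome and no-compound wells.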
CHOP UPR activ: apoptotic UPR (CHOP) activation. CHO-CHOP luciferase reporter, luminescence; percent of tunicamycin response over DMSO baseline. activation, % at 10 µM. 330,000 compounds, 0.34% hits. AID 449763;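 active = at 10 µM dose, activation of 40% or more, normalized to positive control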;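 note: 100% = tunicamycin at 10 µg/mL and 0% = DMSO alone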
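Dosing – one dose, 10 µM in 0.5% DMSO · System – CHO-CHOP cells, stable luciferase reporter of PERK-eIF2a-CHOP signalling · Input – 500 cells/well · Control set – tunicamycin 10 µg/mL final as positive, DMSO-only wells as negative · Timing – 6 h compound treatment, 37 °C · Measure – % activation vs tunicamycin · Technique – luminescence read with Steady-Glo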
XBP1 UPR activ: activators of adaptive arm of unfolded protein response (XBP1) | CHO-XBP1 luciferase reporter, IRE1-XBP1 UPR activation, luminescence; percent of tunicamycin response, DMSO as zero | activation, % at 20 µM | 330,000 compounds, 0.33% hits;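 active = versus positive control, 20 µM dose yields 30% or more activation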;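 note: 100% = tunicamycin at 10 µg/mL and 0% = DMSO only wells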
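Assay system: IRE1-XBP1 luciferase reporter CHO line. Input: 1000 cells/well. Buffer or medium: F12 with 10% serum. Doses: 20 µM, 1% DMSO. Times: overnight seeding at 37 °C, 6 h compound treatment at 37 °C. Technique: Steady-Glo luciferase glow luminescence, 10 min after reagent addition.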
CHOP confirm: confirmation of CHOP induction inhibitors; 2,100 compounds, 45% hits; CHO-CHOP promoter luciferase reporter, tunicamycin-induced, luminescence; inhibition, % at 10 µM; shares compounds with CHOP inh;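 active = mean of three repeat readings of reporter signal inhibition above a set limit, cut at about 70% in these data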;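 note: 0% = tunicamycin plus vehicle and 100% = wells lacking tunicamycin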
UPR CHOP confirm: confirmation of apoptotic unfolded protein response (CHOP) activators. 1,000 compounds, 64% hits. shares compounds with CHOP UPR activ. activation, % at 10 µM. AID 463112. CHO-CHOP cells, CHOP-luciferase reporter luminescence; percent of tunicamycin response, DMSO as zero; in the data active = activation above about 33%;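 note: 0% = DMSO wells and 100% = tunicamycin 10 µg/mL wells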
XBP1 UPR conf: adaptive UPR (XBP1) activation, confirmed; shares compounds with XBP1 UPR activ; activation, % at 20 µM; CHO-XBP1 IRE1-XBP1 luciferase reporter, luminescence; 1,000 compounds, 63% hits; AID 485299;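 active = reporter signal at least 30% of the positive control's activation in two or more of four replicate wells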;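 note: plate controls were DMSO negative control for no effect and tunicamycin 10 µg/mL positive control for full effect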
An asterisk follows results filed as active; . = no result shown. The sample as a whole holds a higher share of hits than the screen did.

SMILES | CHOP inh | CTSL1 counter | UCH37 inh | CHOP UPR activ | XBP1 UPR activ | CHOP confirm | XBP1 UPR conf | others
O=C(Nc1ccc(O)c(-c2nc3ccccc3s2)c1)c1cc(=O)c2ccccc2o1 | 108* | -2 | . | 1 | 42* | 21 | 94*
CC(=O)SC(C[N+](=O)[O-])c1cn(C(C)=O)c2ccccc12 (stereo unspecified) | 106* | -16 | . | 159* | 0 | -60 | . | UPR CHOP confirm=-10
O=C(NN=Cc1ccc(-c2cccc(C(F)(F)F)c2)o1)c1cccc(F)c1 | . | . | -22 | . | . | . | .
Oc1cccc(-c2nc3c4c(ncn3n2)-c2ccccc2CC42CCCC2)c1 | 100* | -4 | -1 | 5 | 31* | 83* | 50*
COC(=O)CSC1=C(C#N)C(=O)NC(c2ccccc2)S1 (stereo unspecified) | 99* | 2 | 18 | 88* | -3 | 51 | . | UPR CHOP confirm=29
O=C(CN(Cc1ccccc1)S(=O)(=O)c1ccccc1)NN=Cc1ccc([N+](=O)[O-])cc1 | . | . | 3 | . | . | . | .
ON=CCc1[nH]c2ccccc2c1-c1ccccc1 | . | . | 1 | . | . | . | .
Cc1ccc(-c2c(C(=O)NN=CC3CCCCC3)nnn2-c2nonc2N)cc1 | . | . | 3 | . | . | . | .
Cc1nc(NC(=O)c2cc3c(C)nn(-c4ccccc4)c3s2)sc1C(=O)Nc1ccccc1 | -18 | 0 | -140 | 1 | 49* | . | 54*
COc1ccc(O)c(C=NNC(=O)c2ccc(OCc3cccc(Br)c3)cc2)c1 | . | . | 5 | . | . | . | .
CCOc1ccc2nc(NCCNC(=O)C3CC3)c(C)cc2c1 | . | 1 | -175 | -2 | 0 | . | .
CC(=O)NCc1ccc(C(=O)CCl)cc1 | 106* | 2 | 6 | 113* | -3 | -3 | . | UPR CHOP confirm=-10
CN(C)c1ncc(C2=C(Cl)C(=O)C(N3CCCC3)=C(Cl)C2=O)s1 | 108* | 2 | -147 | 83* | 1 | 64 | . | UPR CHOP confirm=-8
O=C(COc1ccc(Br)cc1)NN=C1SCC(=O)N1Cc1ccco1 | . | . | 0 | . | . | . | .
O=C(O)CC1SC(NN=Cc2ccc(Br)cc2)NC1=O (stereo unspecified) | . | . | 11 | . | . | . | .
COc1ccc(-c2ncncc2-c2csc(C)n2)c(O)c1OC | 1 | -4 | 2 | -3 | 1 | . | .
Cc1ccc(-c2nn(-c3ccccc3)cc2C=C2C(=O)CC(C)(C)CC2=O)cc1 | 98* | 6 | 1 | 48* | 13 | -9 | . | UPR CHOP confirm=206*
Oc1ccc(/C=N/Nc2nc(N3CCCCCC3)nc(N3CCCCCC3)n2)c(O)c1 | 103* | 8 | . | 11 | 39* | 98* | 11
C=C(C)C(=O)OC1(C(F)(F)F)Oc2cc(C)ccc2NC1=O (stereo unspecified) | 109* | -26 | 3 | 45* | -5 | 116* | . | UPR CHOP confirm=20
C/C(CCC12CC3CC(CC(C3)C1)C2)=N\NC(N)=S | 41 | 3 | . | 220* | 83* | . | 63* | UPR CHOP confirm=96*
Cc1cc[n+](-c2[nH]c(=O)sc2C=NNC([S-])=Nc2ccccc2)cc1C | . | . | 19 | . | . | . | .
COc1ccc(C=NNC(=O)C2C(=O)NCC2c2ccccc2)c(OC)c1 (stereo unspecified) | . | . | 7 | . | . | . | .
COc1ccc2c(c1)c(C(=O)NN=Cc1cccs1)c(C)n2C | . | . | 6 | . | . | . | .
